SUMO1-SIM PPI = SUMO1-SIM interaction modulation; P63165; SUMO1 binding to a labelled peptide, TR-FRET, 1 h; inhibition, % at 20 µM; hit rate 0.33% among 360,000; AID 602429; in the data active means inhibition above about 37%
Target sequence (P63165 whole entry, looked up): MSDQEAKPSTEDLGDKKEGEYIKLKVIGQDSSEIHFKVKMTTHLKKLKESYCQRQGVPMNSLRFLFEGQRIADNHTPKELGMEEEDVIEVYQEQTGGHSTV
FAS TE block = blocks the thioesterase domain of human fatty acid synthase; inhibition, % at 15 µM; AID 602261; hit rate 0.67% among 360,000; recombinant FAS-TE, OMFH fluorogenic substrate, fluorescence endpoint;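 active means compounds whose normalised, plate-corrected inhibition of enzyme fluorescence in the single-dose primary screen is 50% or more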
LMPTP block = LMPTP (human) inhibition; inhibition, % at 20 µM; recombinant LMPTP-A, OMFP fluorogenic substrate, fluorescence intensity; AID 651560; hit rate 0.22% among 360,000; P24666;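 active means compounds that cut the enzyme signal by at least half of the control window in the single-dose screen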
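Assay system: LMPTP-A phosphatase enzyme | Input: 0.625 nM enzyme | Also added: Fluorogenic phosphatase substrate OMFP at 400 µM final | Compound dosing: One test concentration per compound, 20 µM, with 3% DMSO overall | Schedule: 50 min enzyme reaction at room temperature, protected from light | Signal: Fluorescence intensity | Benchmarks: no-enzyme and uninhibited controls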
STEP inh = STEP (human) phosphatase inhibition | hit rate 0.25% among 360,000 | AID 588621 | recombinant STEP, OMFP fluorogenic substrate, fluorescence | inhibition, % at 20 µM;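 active means inhibition at 20 µM, scaled per plate between control wells, above about 37%, limit read from the data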
Target sequence (P54829 whole entry, looked up): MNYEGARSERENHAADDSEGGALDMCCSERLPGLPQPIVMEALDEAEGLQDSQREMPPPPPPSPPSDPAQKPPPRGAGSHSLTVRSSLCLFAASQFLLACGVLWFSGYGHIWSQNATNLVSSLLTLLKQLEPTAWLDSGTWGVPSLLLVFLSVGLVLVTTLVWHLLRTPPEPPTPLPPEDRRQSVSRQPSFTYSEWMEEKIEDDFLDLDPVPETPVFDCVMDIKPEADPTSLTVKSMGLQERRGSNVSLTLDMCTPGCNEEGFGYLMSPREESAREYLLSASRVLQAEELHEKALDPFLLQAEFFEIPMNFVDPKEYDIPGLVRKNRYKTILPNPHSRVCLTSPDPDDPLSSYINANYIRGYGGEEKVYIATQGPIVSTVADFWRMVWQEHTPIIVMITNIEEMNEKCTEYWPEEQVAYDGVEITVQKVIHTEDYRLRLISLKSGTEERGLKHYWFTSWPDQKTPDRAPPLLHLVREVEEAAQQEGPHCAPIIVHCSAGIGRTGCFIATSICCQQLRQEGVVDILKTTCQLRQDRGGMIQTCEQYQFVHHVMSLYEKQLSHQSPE
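System: STEP (striatal-enriched tyrosine phosphatase) enzyme, cell-free; medium: Bis-Tris pH 6.0 buffer with DTT, detergent; dosing: 20 µM, 1% DMSO; times: reaction 20 min, ambient temperature; detection: fluorescence, 480/540 nm; read-out basis: normalized % inhibition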
Scp-1 inhibitor = blocks human Scp-1 phosphatase activity. Recombinant Scp1, phosphopeptide, malachite green phosphate absorbance. inhibition, % at 20 µM. hit rate 0.88% among 340,000. AID 493091;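 active means inhibition above about 50% at 20 µM, limit read from the data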
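Times: enzyme reaction 45 min at room temperature, colour 5 min, stabilisation 30 min. Material: SCP-1 catalytic fragment, aa 76-261. Medium: Acidic Tris acetate buffer with magnesium and detergent. Signal: colorimetric free-phosphate detection, absorbance 630 nm. Read-out basis: % inhibition of SCP-1 phosphate liberation. Reagent: Phosphorylated 17-residue peptide substrate.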
FAS-TE inh conf = confirmation of human fatty acid synthase thioesterase inhibitors. shares compounds with FAS TE block. recombinant FAS-TE, OMFH fluorogenic substrate, fluorescence. inhibition, % at 15 µM. hit rate 45% among 2,300. AID 624325;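 active means compounds inhibiting the enzyme by at least 50% at 15 µM in any one of the replicates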
Hits are given with their value; . = inactive; / = no result shown. This is a sample that favours compounds with a hit; in the whole collection about 1.9% have one here.

SMILES | SUMO1-SIM PPI | FAS TE block | LMPTP block | STEP inh | Scp-1 inhibitor | FAS-TE inh conf
CN(c1ccccc1)S(=O)(=O)c1cccc(NC(=O)CSc2ncc(C(F)(F)F)cc2Cl)c1 | . | . | . | . | . | /
COC(=O)[C@@]12CCCCN1[C@H](c1ccc(-c3ccc4c(c3)OCO4)cc1)[C@H]1C(=O)N(C)C(=O)[C@H]12 | . | 79 | . | . | . | .
COc1ccc([N+](=O)[O-])cc1/C=N/NC(=O)Cc1ccccc1 | . | . | . | . | . | /
CC(=O)Nc1ccc(NC(=O)Cn2nc([N+](=O)[O-])c(Br)c2C)cc1 | . | . | . | . | . | /
CCCNC(=O)Cn1nc(-c2ccccc2OC)ccc1=O | . | . | . | . | / | /
O=C(O)c1ccc(-n2ncc3c2/C(=C/c2cccc([N+](=O)[O-])c2)CC3)cc1 | . | . | . | . | . | /
Cc1cc(-c2ccccc2)nc(N/N=C/c2ccc([N+](=O)[O-])cc2)n1 | . | 67 | . | . | . | 46
O=C(CN(C(=O)c1cccc([N+](=O)[O-])c1)C1CCCCC1)Nc1ccc(Cl)c([N+](=O)[O-])c1 | . | 81 | . | . | . | .
CCOC(=O)c1c(NC(=O)c2ccc(-n3cnnn3)cc2)sc2c1CCCC2 | . | . | . | . | . | /
CCOC(=O)c1sc(N2C(=O)C(O)=C(C(=O)c3ccco3)C2c2ccc(C)o2)nc1C (configuration not stated) | . | . | . | . | . | /
Cc1ccc(NC(=O)CN(C)C(=O)c2ccc(Cl)c([N+](=O)[O-])c2)cc1 | . | 60 | . | . | . | 68
CC(C)NC(=O)c1sc(=S)n2c1[nH]c(=O)c1ccc(C(=O)NCCc3ccc(Cl)cc3)cc12 | . | 64 | . | 40 | . | .
COc1ccc(S(=O)(=O)N(C)C[C@@H]2OCCCC[C@H](C)Oc3ccc(NC(=O)Nc4ccc(C(F)(F)F)cc4)cc3C(=O)N([C@H](C)CO)C[C@H]2C)cc1 | . | 84.8 | . | . | / | .
CN(C)N1C(N)=C(C#N)C(c2cccc3ccccc23)C2=C1CC(c1ccccc1)CC2=O (configuration not stated) | . | 65 | . | . | . | .
CCN(CC(=O)Nc1ccccc1C(F)(F)F)C(=O)CCS(=O)(=O)c1ccc(C)cc1 | . | . | . | . | . | /
Cc1cc(C)c(C(=O)COC(=O)c2cc([N+](=O)[O-])ccc2NCCO)cc1C | . | 52.4 | . | . | . | 36.6
CCOC(=O)c1sc(NNC(=O)c2ccc(C)cc2)nc1C | . | . | . | . | . | /
COc1ccc([C@@H]2[C@@H]3C(=O)N(C(C)(C)C)C(=O)[C@@H]3[C@]3(Cc4ccccc4)C(=O)N(c4cccc(Cl)c4)C(=O)N23)cc1 | . | 78.7 | . | . | . | .
COc1ccc(C(=O)N/C(=C\c2ccc([N+](=O)[O-])cc2)C(=O)NC(CCSC)C(=O)O)cc1 (configuration not stated) | . | 57 | . | . | . | 53
O=C(N/C(=C\c1ccc(Br)cc1)C(=O)N1CCOCC1)c1ccc([N+](=O)[O-])cc1 | . | 91 | . | . | . | 93
CC1CC(C)CN(C(=O)COC(=O)c2cc([N+](=O)[O-])ccc2N2CCOCC2)C1 (configuration not stated) | . | 82.9 | . | . | . | 80.7
O=C(COc1ccc(F)cc1)Nc1nc(-c2cccnc2)cs1 | . | . | . | . | / | /
CCCCC(CC)C(=O)Nc1cc([N+](=O)[O-])ccc1F (configuration not stated) | . | 79 | . | . | . | 71
COc1cccc(C(=O)N2CCC2(C)C(=O)O)c1 (configuration not stated) | . | . | . | . | / | /
CN(C(=O)c1cccc(NC(=O)Cc2ccc([N+](=O)[O-])cc2)c1)C1CCCCC1 | . | . | . | . | . | /
SMILES | SUMO1-SIM PPI | FAS TE block | LMPTP block | STEP inh | Scp-1 inhibitor | FAS-TE inh conf
Cn1cc([C@]2(O)C(=O)Nc3ccc(OC(F)(F)F)cc32)c2ccccc21 | . | / | . | / | / | /
CCN(CC)c1cc2nonc2c2nonc12 | . | 51 | . | . | . | 45
O=C1NC(c2ccccc2)=C(c2ccc3ccccc3n2)C(c2ccc(F)cc2)N1 (configuration not stated) | . | . | . | . | . | /
CCOc1ccc(S(=O)(=O)NCCC(=O)NC2CCCCC2)cc1 | . | . | . | . | . | /
Cc1ccc(C)c(OCCC(=O)OCc2csc(CC(=O)Nc3ccccc3C)n2)c1 | . | . | . | . | . | /
O=[N+]([O-])c1ccc(O)c(/C=N/Nc2ncnc3c2cnn3-c2ccccc2)c1 | . | 56 | 50 | . | . | .
Cc1c(Br)c([N+](=O)[O-])nn1CC(=O)Nc1ccccn1 | . | . | . | . | . | /
O=C(Cn1cnc2cc([N+](=O)[O-])ccc2c1=O)NC1CCS(=O)(=O)C1 (configuration not stated) | . | . | . | . | . | /
CCOC(=O)C1CCN(C(=O)c2ccc3c(=O)n4nc(Nc5cc(C)ccc5C)sc4nc3c2)CC1 | . | 55 | . | . | . | .
O=C(OCc1ccc([N+](=O)[O-])cc1)c1cc([N+](=O)[O-])ccc1N1CCOCC1 | . | 79.8 | . | . | . | 75.8
CCCCC(=O)N(C)c1c(C)nc2ccc(C(=O)N(CC)CCN(C)C)cn12 | . | . | . | . | / | /
COC(=O)[C@]1(Cc2ccccc2)N[C@H](CN(C)S(=O)(=O)c2ccc(C(C)(C)C)cc2)[C@@H]2C(=O)N(Cc3ccccc3)C(=O)[C@@H]21 | . | 55.0 | . | . | . | .
COc1ccc(/C=C(\NC(=O)c2ccc(C)cc2)C(=O)NCCN2CCOCC2)cc1 | . | . | . | . | . | /
Cc1cccc(C(=O)NC2CCN(S(=O)(=O)c3ccccc3)CC2)c1 | . | . | . | . | . | /
Cc1ccc(NC2CCCN(C(=O)c3ccc4[nH]ccc4c3)C2)cc1C (configuration not stated) | . | . | . | . | . | /
Cc1ccc(S(=O)(=O)/C(C#N)=C/c2c(N3CCN(C)CC3)nc3ccccn3c2=O)cc1 | . | . | . | . | . | /
CCOC(=O)c1ccccc1NC(=O)COC(=O)c1cc([N+](=O)[O-])ccc1N1CCOCC1 | . | 53 | . | . | . | .
COc1ccccc1N1CN(S(=O)(=O)c2ccc(C)cc2)c2nc3ccccc3nc21 | . | 57.4 | . | . | . | .
Cc1ccc(/C=N/NC(=O)CSc2nc3ccccc3c(=O)n2-c2ccccc2C)s1 | . | 51.3 | . | . | . | .
NC(N)=NS(=O)(=O)c1ccc(NC(=S)NC(=O)Cc2ccc(Cl)cc2)cc1 | . | . | . | . | . | /
CC(=O)c1cccc(-c2ccnc3c2CC(C(=O)Nc2cccc(Oc4ccccc4)c2)O3)c1 (configuration not stated) | . | . | . | . | / | /
Cn1cc(C(=O)NCC2COc3ccccc3O2)c(=O)c2cc(S(=O)(=O)N3CCCCC3)ccc21 (configuration not stated) | . | 53.3 | . | . | . | .
CCN(CC(=O)NCc1ccc(Cl)cc1)C(=O)/C=C/c1ccc(Cl)c([N+](=O)[O-])c1 | . | 65.0 | . | . | . | .
COc1ccc(C(=O)N/C(=C\c2cn(S(=O)(=O)N(C)C)c3ccccc23)C(=O)N2CCOCC2)cc1 | . | 82.2 | . | . | . | 70.8

Screening results: PubChem, Sanford-Burnham Center for Chemical Genomics
